In PMC6061410 (Clinical Drug Investigation, 2018):

Columns and labels:
CYP3A4 = details: cited from earlier work
Intrinsic solubility = format: physicochemical
[1] = Pharmacokinetics of 25-mg single morning or evening dose, part 2; format: in vivo, human
In short: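 Open-label two-period crossover in 12 healthy young subjects. Each took single fasted 25-mg doses, morning and evening, separated by a washout of at least 11 days. Blood was sampled pre-dose to 96 h and measured by LC-MS/MS. AUC0–tz, AUC0–∞ and Cmax were given as adjusted gMeans with evening/morning ratio and 90% CI. tmax was given as median (range).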

[2] = cited from earlier work
healthy young subjects = assay: Safety and tolerability; format: in vivo, human
In short: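 Adverse events were recorded by system organ class and preferred term in 12 healthy young subjects. Each received single fasted 25-mg doses in the morning and evening, open-label crossover, washout ≥11 days. Baselines were the last measurements before the morning dose and before the evening dose.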

[3] = Pharmacokinetics after single and multiple doses, part 1; format: in vivo, human; details: for AUCτ,ss,norm / Cmax,ss,norm / AUC0–24,norm / Cmax,norm / AUC(0-t) / AUC / Cmax: gMean (%CV); for AUC: AUCτ,ss; for Tmax: median and range (minimum, maximum)
In short: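 Randomised 3:1 double-blind placebo-controlled groups (9 active, 3 placebo) of healthy young or elderly subjects took 5- or 25-mg tablets. Dosing was a single dose on day 1, QD or BID for 10 days from day 4, and a single dose on day 14. Fasted on days 1 and 14. Blood was sampled through day 23 and urine after first and last doses (QD only). Plasma/urine LC-MS/MS used a seven-point calibration. Geometric mean (%CV) values were reported.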

[4] = elderly, 25 mg QD, multiple dose
[5] = elderly, 50 mg QD, multiple dose

C[C@@H](Oc1ccc(S(C)(=O)=O)cc1C(=O)N1C[C@@H]2C[C@]2(c2cc(C(F)(F)F)on2)C1)C(F)(F)F [BI 425809]
role of CYP3A4 in metabolic pathway (CYP3A4; drug–drug interaction study confirming in-vitro data): major component of the BI 425809 metabolic pathway
CYP3A4 induction (CYP3A4; in-vitro and clinical studies): has the potential to induce CYP3A4 activity
metabolising enzyme (CYP3A4; in-vitro and clinical studies): primarily metabolised by CYP3A4
intrinsic solubility (Intrinsic solubility): low intrinsic solubility
AUC0–tz, adjusted gMean ratio evening/morning (90% CI) ([1]; 25 mg single dose): 120 (107–135) %
AUC0–∞, adjusted gMean ratio evening/morning (90% CI) ([1]; 25 mg single dose): 118 (104–134) %
Cmax, adjusted gMean ratio evening/morning (90% CI) ([1]; 25 mg single dose): 115 (98.1–136) %
higher gMean Cmax, evening compared with morning administration ([1]; 25 mg single dose, 90% CI 98.1–136): 15%
higher AUC0–tz, evening compared with morning administration ([1]; 25 mg single dose, 90% CI 107–135): 20%
AUC0–tz, adjusted gMean ([1]; 25 mg single evening dose, fasted): 8.41 µM·h
higher exposure, evening compared with morning ([1]; 25-mg tablet): 15–20%
AUC(0-t) ([1]; human, plasma, oral, 25 mg): 7 µM·h
Tmax ([1]; human, plasma, oral, 25 mg): 4.5 h
AUC(0-inf) ([1]; human, plasma, oral, 25 mg, AUC0–∞, adjusted gMean, 25 mg single morning dose, fasted): 8.77 µM·h
Cmax ([1]; human, plasma, oral, 25 mg, Cmax, adjusted gMean, 25 mg single morning dose, fasted): 241 nM
Adjusted gMean ratio Cmax, tablet fasted vs. oral solution fasted ([2]; 90% CI 45.1–55.4): 50.0%
Adjusted gMean ratio AUC0–tz, tablet fasted vs. oral solution fasted ([2]; 90% CI 74.0–87.6): 80.5%
Adjusted gMean ratio AUC0–tz, tablet fed vs. strongly fasted ([2]; high-fat/high-calorie breakfast ~ 1000 kcal, 90% CI 115.7–137.0): 125.9%
Adjusted gMean ratio Cmax, tablet fed vs. strongly fasted ([2]; high-fat/high-calorie breakfast ~ 1000 kcal, 90% CI 128.3–157.4): 142.1%
increase in AUC, high-fat/high-calorie meal vs. fasted ([2]; single dose 25 mg tablet): 26%
increase in Cmax, high-fat/high-calorie meal vs. fasted ([2]; single dose 25 mg tablet): 42%
median time to maximum plasma concentration ([2]; single doses 0.5–150 mg, oral solution, young healthy male volunteers): ~ 45 min
tolerability of single doses ([2]; single doses up to 100 mg, oral solution, young healthy male volunteers): generally well tolerated
changes in laboratory parameters, vital signs, 12-lead ECG, examinations, suicidality, oxygen saturation, VAS (healthy young subjects; part 2, single 25 mg doses): No clinically relevant changes
serious AEs (healthy young subjects; part 2, single 25 mg doses): No serious AEs were reported
Dizziness (healthy young subjects; young, part 2, 25 mg QD): 0 (–) n (%)
Eye disorders (healthy young subjects; young, part 2, 25 mg QD): 0 (–) n (%)
Gastrointestinal disorders (healthy young subjects; young, part 2, 25 mg QD): 0 (–) n (%)
General disorders and administration site conditions (healthy young subjects; young, part 2, 25 mg QD): 0 n (%)
Headache (healthy young subjects; young, part 2, 25 mg QD): 1 (8.3) n (%)
Infections and infestations (healthy young subjects; young, part 2, 25 mg QD): 1 (8.3) n (%)
Insomnia (healthy young subjects; young, part 2, 25 mg QD): 0 (–) n (%)
Musculoskeletal and connective tissue disorders (healthy young subjects; young, part 2, 25 mg QD): 0 (–) n (%)
Nasopharyngitis (healthy young subjects; young, part 2, 25 mg QD): 1 (8.3) n (%)
Nervous system disorder (healthy young subjects; young, part 2, 25 mg QD): 1 (8.3) n (%)
Ocular discomfort (healthy young subjects; young, part 2, 25 mg QD): 0 (–) n (%)
Psychiatric disorders (healthy young subjects; young, part 2, 25 mg QD): 0 (–) n (%)
Subjects with AEs leading to study discontinuation (healthy young subjects; young, part 2, 25 mg QD): 0 (–) n (%)
Subjects with investigator-defined drug-related AEs (healthy young subjects; young, part 2, 25 mg QD): 0 (–) n (%)
Total with AEs (healthy young subjects; young, part 2, 25 mg QD): 2 (16.7) n (%)
Vision blurred (healthy young subjects; young, part 2, 25 mg QD): 0 (–) n (%)
dose proportionality of exposure parameters (Cmax, AUC0–24, Cmax,ss and AUCτ,ss) ([3]; 10 and 25 mg, tablet): dose proportionality was observed
linearity index ([3]; QD groups): ~1
time to steady state after the start of multiple dosing ([3]; all treatment groups): 2 to 6 days
dose proportionality of exposure ([3]; doses of ≥ 50 mg, tablet): clearly less than dose proportional
AUCτ,ss,norm [3, 4]: 439 (11.6) nmol·h/L/mg
Cmax,ss,norm [3, 4]: 24.7 (10.9) nmol/L/mg
AUC0–24,norm ([3]; elderly, 25 mg QD, single dose): 139 (18.5) nmol·h/L/mg
Cmax,norm ([3]; elderly, 25 mg QD, single dose): 9.4 (18.7) nmol/L/mg
AUCτ,ss,norm [3, 5]: 278 (30.8) nmol·h/L/mg
Cmax,ss,norm [3, 5]: 16.0 (25.0) nmol/L/mg
AUC0–24,norm ([3]; elderly, 50 mg QD, single dose): 112 (17.9) nmol·h/L/mg
Cmax,norm ([3]; elderly, 50 mg QD, single dose): 7.43 (25.9) nmol/L/mg
AUC(0-t) ([3]; human, plasma, oral, 10 mg, AUC0–24, young, 10 mg QD, single dose): 1.41 µM·h
AUC ([3]; human, plasma, oral, 10 mg, young, 10 mg QD, multiple dose): 3.87 µM·h
Cmax ([3]; human, plasma, oral, 10 mg, Cmax, young, 10 mg QD, single dose): 109 nM
Tmax ([3]; human, plasma, oral, 10 mg, tmax,ss, young, 10 mg QD, multiple dose): 4.5 h
AUC(0-t) ([3]; human, plasma, oral, 25 mg, AUC0–24, elderly, 25 mg QD, single dose): 3.46 µM·h
AUC(0-t) ([3]; human, plasma, oral, 25 mg, AUC0–24, young, 25 mg QD, single dose): 3.72 µM·h
AUC ([3]; human, plasma, oral, 25 mg, elderly, 25 mg QD, multiple dose): 11 µM·h
AUC ([3]; human, plasma, oral, 25 mg, young, 25 mg QD, multiple dose): 10.6 µM·h
Cmax ([3]; human, plasma, oral, 25 mg, Cmax, elderly, 25 mg QD, single dose): 235 nM
Cmax ([3]; human, plasma, oral, 25 mg, Cmax, young, 25 mg QD, single dose): 278 nM
Cmax ([3]; human, plasma, oral, 25 mg, Cmax,ss, elderly, 25 mg QD, multiple dose): 618 nM
Cmax ([3]; human, plasma, oral, 25 mg, Cmax,ss, young, 25 mg QD, multiple dose): 582 nM
Tmax ([3]; human, plasma, oral, 25 mg, tmax, elderly, 25 mg QD, single dose): 3.5 h
Tmax ([3]; human, plasma, oral, 25 mg, tmax, young, 25 mg QD, single dose): 4.5 h
Tmax ([3]; human, plasma, oral, 25 mg, tmax,ss, elderly, 25 mg QD, multiple dose): 3 h
Tmax ([3]; human, plasma, oral, 25 mg, tmax,ss, young, 25 mg QD, multiple dose): 3.75 h
AUC(0-t) ([3]; human, plasma, oral, 50 mg, AUC0–24, elderly, 50 mg QD, single dose): 5.62 µM·h
AUC(0-t) ([3]; human, plasma, oral, 50 mg, AUC0–24, young, 50 mg QD, single dose): 6.02 µM·h
AUC ([3]; human, plasma, oral, 50 mg, elderly, 50 mg QD, multiple dose): 13.9 µM·h
AUC ([3]; human, plasma, oral, 50 mg, young, 50 mg QD, multiple dose): 14.2 µM·h
Cmax ([3]; human, plasma, oral, 50 mg, Cmax, elderly, 50 mg QD, single dose): 371 nM
Cmax ([3]; human, plasma, oral, 50 mg, Cmax, young, 50 mg QD, single dose): 397 nM
Cmax ([3]; human, plasma, oral, 50 mg, Cmax,ss, elderly, 50 mg QD, multiple dose): 802 nM
Cmax ([3]; human, plasma, oral, 50 mg, Cmax,ss, young, 50 mg QD, multiple dose): 800 nM
Tmax ([3]; human, plasma, oral, 50 mg, tmax, elderly, 50 mg QD, single dose): 4.5 h
Tmax ([3]; human, plasma, oral, 50 mg, tmax, young, 50 mg QD, single dose): 4.5 h
Tmax ([3]; human, plasma, oral, 50 mg, tmax,ss, elderly, 50 mg QD, multiple dose): 4.5 h
Tmax ([3]; human, plasma, oral, 50 mg, tmax,ss, young, 50 mg QD, multiple dose): 3.5 h
AUC(0-t) ([3]; human, plasma, oral, 75 mg, AUC0–24, young, 75 mg BID, single dose, fed): 12 µM·h
AUC(0-t) ([3]; human, plasma, oral, 75 mg, AUC0–24, young, 75 mg QD, single dose, fasted): 7.17 µM·h
AUC ([3]; human, plasma, oral, 75 mg, young, 75 mg QD, multiple dose): 16.5 µM·h
Cmax ([3]; human, plasma, oral, 75 mg, Cmax, young, 75 mg BID, single dose, fed): 884 nM
Cmax ([3]; human, plasma, oral, 75 mg, Cmax, young, 75 mg QD, single dose, fasted): 451 nM
Cmax ([3]; human, plasma, oral, 75 mg, Cmax,ss, young, 75 mg QD, multiple dose): 1020 nM
Tmax ([3]; human, plasma, oral, 75 mg, tmax, young, 75 mg BID, single dose): 4.02 h
Tmax ([3]; human, plasma, oral, 75 mg, tmax,ss, young, 75 mg BID, multiple dose, tmax,22 given): 3.5 h
Tmax ([3]; human, plasma, oral, 75 mg, tmax,ss, young, 75 mg QD, multiple dose): 4.5 h
exposure multiple (AUC0–24 and Cmax), 75-mg BID dose group vs 25-mg dose group ([3]; in vivo): 3.2 fold
increase in AUCτ,ss, 75 mg BID vs. 75 mg QD ([3]; multiple dosing): 14%
increase in Cmax,ss, 75 mg BID vs. 75 mg QD ([3]; multiple dosing): 90%
Cmax ([3]; read-out: Cmax,ss, young, 10 mg QD, multiple dose): 221 nM
AUCτ,ss,norm ([3]; young, 10 mg QD, multiple dose): 387 (22.2) nmol·h/L/mg
Cmax,ss,norm ([3]; young, 10 mg QD, multiple dose): 22.1 (19.5) nmol/L/mg
AUC0–24,norm ([3]; young, 10 mg QD, single dose): 141 (20.1) nmol·h/L/mg
Cmax,norm ([3]; young, 10 mg QD, single dose): 10.9 (19.0) nmol/L/mg
AUCτ,ss,norm ([3]; young, 25 mg QD, multiple dose): 425 (31.7) nmol·h/L/mg
Cmax,ss,norm ([3]; young, 25 mg QD, multiple dose): 23.3 (27.6) nmol/L/mg
AUC0–24,norm ([3]; young, 25 mg QD, single dose): 149 (18.2) nmol·h/L/mg
Cmax,norm ([3]; young, 25 mg QD, single dose): 11.1 (19.7) nmol/L/mg
AUCτ,ss,norm ([3]; young, 50 mg QD, multiple dose): 285 (29.4) nmol·h/L/mg
Cmax,ss,norm ([3]; young, 50 mg QD, multiple dose): 16.0 (26.3) nmol/L/mg
AUC0–24,norm ([3]; young, 50 mg QD, single dose): 120 (24.4) nmol·h/L/mg
Cmax,norm ([3]; young, 50 mg QD, single dose): 7.95 (28.7) nmol/L/mg
AUCτ,ss,norm ([3]; young, 75 mg BID, multiple dose, AUCτ,22,norm given): 251 (20.2) nmol·h/L/mg
Cmax,ss,norm ([3]; young, 75 mg BID, multiple dose, Cmax,22,norm given): 25.8 (17.2) nmol/L/mg
AUC0–24,norm ([3]; young, 75 mg BID, single dose): 160 (13.7) nmol·h/L/mg
Cmax,norm ([3]; young, 75 mg BID, single dose): 11.8 (8.72) nmol/L/mg
AUCτ,ss,norm ([3]; young, 75 mg QD, multiple dose): 220 (29.6) nmol·h/L/mg
Cmax,ss,norm ([3]; young, 75 mg QD, multiple dose): 13.6 (23.1) nmol/L/mg
AUC0–24,norm ([3]; young, 75 mg QD, single dose): 95.6 (17.9) nmol·h/L/mg
Cmax,norm ([3]; young, 75 mg QD, single dose): 6.01 (17.9) nmol/L/mg
